# Test results: ChEMBL document CHEMBL5143731, “N-Acylamino Saccharin as an Emerging Cysteine-Directed Covalent Warhead and Its Application in the Identification of Novel FBPase Inhibitors toward Glucose Reduction” (J Med Chem, 2022)
# Active and inactive are the calls of the source. The rule behind the calls is not given here.
# Columns and labels:
# [1] = biological target: T1, Fructose-1,6-bisphosphatase 1 (Homo sapiens, UniProt P09467); experiment: Inhibition of human FBPase expressed Escherichia coli BL21 in by malachite green dye based spectrophotometry
# T1 sequence (P09467 whole entry): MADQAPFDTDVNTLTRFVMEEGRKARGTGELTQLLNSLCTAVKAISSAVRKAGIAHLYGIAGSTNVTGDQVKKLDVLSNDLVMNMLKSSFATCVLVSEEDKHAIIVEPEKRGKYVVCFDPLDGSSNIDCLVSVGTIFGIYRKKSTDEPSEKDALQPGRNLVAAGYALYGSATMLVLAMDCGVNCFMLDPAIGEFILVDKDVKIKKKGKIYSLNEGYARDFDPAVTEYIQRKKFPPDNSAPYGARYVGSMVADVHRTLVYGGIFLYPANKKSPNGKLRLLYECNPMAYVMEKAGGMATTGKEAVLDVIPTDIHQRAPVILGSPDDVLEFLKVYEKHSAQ
# Procedure, shortened: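 His-tagged human liver FBPase expressed in E. coli BL21(DE3) and purified by Ni affinity. Phosphate released from FBP complexed with ammonium molybdate/malachite green and read at 620 nm against a KH2PO4 standard curve (2−60 μM). Initial rates at saturating substrate, fixed effector and varied inhibitor fitted to the Hill equation for IC50.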
# Homo sapiens [2] = organism: Homo sapiens; experiment: Selectivity ratio of IC50 for human FBPase to IC50 for recombinant ALDOB (unknown origin)
# Procedure, shortened: (§1)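 Aldolase (ALDOA/B/C) IC50 by NADH-coupled assay: enzyme plus serial compound dilutions, 0.41 mM NADH and TPI in 0.1 M Tris pH 7.4/0.2 M K-acetate, 3 min at 37 °C. Started with FBP and […], A340 read every 30 s for 6 min. Ratios against the FBPase IC50 from malachite green phosphate assay (620 nm).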
# [3] = Half life of the compound in buffer; assay type: physicochemical
# Procedure, shortened: (§2)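 Electrophile (20 μmol) incubated at 37 °C either in pH 7.4 buffer, or in DMSO-d6/D2O (5:1), with or without glutathione. Decay followed by 1H NMR kinetics. First-order rate constant kpseudo-1st taken from ln[electrophile] versus time; t1/2 = 0.693/(60×k), in min.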
# [4] = Half life of the compound in GSH; assay type: physicochemical; conditions: GSH (glutathione); procedure, shortened: as §2
# Homo sapiens [5] = organism: Homo sapiens; experiment: Selectivity ratio of IC50 for human FBPase to IC50 for human GAPDH
# Procedure, shortened: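 Recombinant human GAPDH (His-tag, E. coli; 0.1 mg/mL final) preincubated 30 min with compound in 10 mM sodium pyrophosphate pH 8.5 at 37 °C. Started with arsenate, 4 mM NAD+ and 12 mM G3P; A340 at 4 min. Ratio taken against FBPase IC50 from the malachite green phosphate-release assay.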
# [6] = Half life of the compound in DMSO; assay type: physicochemical; procedure, shortened: as §2
# Homo sapiens [7] = organism: Homo sapiens; experiment: Selectivity ratio of IC50 for human FBPase to IC50 for recombinant ALDOA (unknown origin); procedure, shortened: as §1
# Homo sapiens [8] = organism: Homo sapiens; experiment: Selectivity ratio of IC50 for human FBPase to IC50 for recombinant ALDOC (unknown origin); procedure, shortened: as §1
# in vivo [9] = conditions: ICR, mouse, ip, 30 mg/kg
# [10] = AUCt in 12 hrs fasted ICR mouse at 30 mg/kg, ip measured after 24 hrs by LC-MS/MS analysis; conditions: in vivo
# in vivo [11] = conditions: ICR, mouse, ip, 30 mg/kg; remark: listed apart in the source
# in vivo [12] = conditions: ICR, mouse, ip, 30 mg/kg; remark: listed apart in the source
# [13] = biological target: T2, Fructose-1,6-bisphosphatase 1 (Homo sapiens) (UniProt P09467); experiment: Binding affinity to ABPP-labeled FBPase (unknown origin) at 2 to 8 uM by silver staining based streptavidin blotting; conditions: dose 2-8 µM
# T2 sequence (whole entry): T1 sequence (P09467 whole entry)
# Procedure, shortened: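 LO2 lysate (2 mg/mL) treated with 2−8 μM alkyne probe, 37 °C, 2 h. Click-biotinylated by CuAAC (0.5 mM reagents, 1 h, 37 °C), resolved by 10% SDS-PAGE. Probed by silver stain and streptavidin-HRP blot; labelled bands near 35 kDa read. 2 μM iodoacetamide alkyne served as the reference.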
# [14] = biological target: T2, Fructose-1,6-bisphosphatase 1 (Homo sapiens); experiment: Binding affinity to ABPP-labeled FBPase (unknown origin) by silver staining based streptavidin blotting; conditions: dose 2-10 µM, DDE = dose-dependent effect
# Procedure, shortened: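 LO2 cell lysate (2 mg/mL protein, RPMI-1640/10% FBS cultures lysed at 70−80% confluence) or purified FBPase labelled with a series of alkyne probe concentrations, 37 °C, 2 h. CuAAC with 0.5 mM each of biotin-PEG3-azide, ascorbate, THPTA and CuSO4, 37 °C, 1 h. Samples run on 10% SDS-PAGE, then silver staining and streptavidin-HRP blot with ECL detection.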
# [15] = biological target: T3, Tyrosine-protein kinase JAK3 (Homo sapiens) (UniProt P52333); experiment: Inhibition of JAK3 (unknown origin) at 300 uM measured after 40 mins in presence of ATP by luminescence assay relative to control
# T3 sequence (whole entry): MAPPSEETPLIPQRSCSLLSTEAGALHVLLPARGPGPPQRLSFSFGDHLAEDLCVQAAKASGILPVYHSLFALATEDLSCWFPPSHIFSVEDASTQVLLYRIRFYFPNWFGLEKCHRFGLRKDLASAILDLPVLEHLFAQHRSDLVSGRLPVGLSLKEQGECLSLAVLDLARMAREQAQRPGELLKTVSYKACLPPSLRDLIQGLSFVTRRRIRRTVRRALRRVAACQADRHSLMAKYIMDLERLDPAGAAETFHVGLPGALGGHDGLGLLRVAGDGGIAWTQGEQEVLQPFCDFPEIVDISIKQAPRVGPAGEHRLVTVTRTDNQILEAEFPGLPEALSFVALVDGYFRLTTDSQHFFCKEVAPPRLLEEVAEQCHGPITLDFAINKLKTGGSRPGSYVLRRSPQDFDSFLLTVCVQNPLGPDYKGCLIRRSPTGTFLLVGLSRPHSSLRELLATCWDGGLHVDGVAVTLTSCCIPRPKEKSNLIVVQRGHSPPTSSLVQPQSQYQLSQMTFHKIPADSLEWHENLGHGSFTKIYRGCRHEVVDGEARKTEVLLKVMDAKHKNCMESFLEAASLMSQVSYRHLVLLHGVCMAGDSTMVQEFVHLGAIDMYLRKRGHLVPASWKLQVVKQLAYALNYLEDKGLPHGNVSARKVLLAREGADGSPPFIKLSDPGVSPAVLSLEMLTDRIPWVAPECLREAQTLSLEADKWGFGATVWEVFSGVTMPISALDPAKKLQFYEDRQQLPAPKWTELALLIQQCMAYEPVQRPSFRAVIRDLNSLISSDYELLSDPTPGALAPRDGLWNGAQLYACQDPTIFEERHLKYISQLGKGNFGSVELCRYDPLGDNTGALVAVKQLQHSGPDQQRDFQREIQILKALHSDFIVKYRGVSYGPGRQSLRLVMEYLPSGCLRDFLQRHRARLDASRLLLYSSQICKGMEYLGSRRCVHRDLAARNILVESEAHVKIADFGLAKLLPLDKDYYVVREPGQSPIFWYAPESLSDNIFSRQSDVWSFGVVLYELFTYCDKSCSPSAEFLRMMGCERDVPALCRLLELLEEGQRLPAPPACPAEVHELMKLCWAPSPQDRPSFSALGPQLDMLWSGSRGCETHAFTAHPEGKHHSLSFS
# Procedure, shortened: (§3)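 Kinase reaction (50 μL): 40 mM Tris pH 7.4, 10 mM MgCl2, 0.1 mg/mL BSA, 1 mM DTT, 10 μM ATP, kinase and substrate, with 1% final DMSO. Run 40 min at 30 °C. Residual ATP read by Kinase-Glo Plus luminescence, inversely related to kinase activity.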
# [16] = biological target: Tyrosine-protein kinase BTK (Homo sapiens) (UniProt Q06187); experiment: Inhibition of BTK (unknown origin) at 300 uM measured after 40 mins in presence of ATP by luminescence assay relative to control; procedure, shortened: as §3
# [17] = biological target: Epidermal growth factor receptor (Homo sapiens) (UniProt P00533); experiment: Inhibition of EGFR (unknown origin) at 300 uM measured after 40 mins in presence of ATP by luminescence assay relative to control; procedure, shortened: as §3
# Chain of Epidermal growth factor receptor (Homo sapiens) (P00533 whole entry): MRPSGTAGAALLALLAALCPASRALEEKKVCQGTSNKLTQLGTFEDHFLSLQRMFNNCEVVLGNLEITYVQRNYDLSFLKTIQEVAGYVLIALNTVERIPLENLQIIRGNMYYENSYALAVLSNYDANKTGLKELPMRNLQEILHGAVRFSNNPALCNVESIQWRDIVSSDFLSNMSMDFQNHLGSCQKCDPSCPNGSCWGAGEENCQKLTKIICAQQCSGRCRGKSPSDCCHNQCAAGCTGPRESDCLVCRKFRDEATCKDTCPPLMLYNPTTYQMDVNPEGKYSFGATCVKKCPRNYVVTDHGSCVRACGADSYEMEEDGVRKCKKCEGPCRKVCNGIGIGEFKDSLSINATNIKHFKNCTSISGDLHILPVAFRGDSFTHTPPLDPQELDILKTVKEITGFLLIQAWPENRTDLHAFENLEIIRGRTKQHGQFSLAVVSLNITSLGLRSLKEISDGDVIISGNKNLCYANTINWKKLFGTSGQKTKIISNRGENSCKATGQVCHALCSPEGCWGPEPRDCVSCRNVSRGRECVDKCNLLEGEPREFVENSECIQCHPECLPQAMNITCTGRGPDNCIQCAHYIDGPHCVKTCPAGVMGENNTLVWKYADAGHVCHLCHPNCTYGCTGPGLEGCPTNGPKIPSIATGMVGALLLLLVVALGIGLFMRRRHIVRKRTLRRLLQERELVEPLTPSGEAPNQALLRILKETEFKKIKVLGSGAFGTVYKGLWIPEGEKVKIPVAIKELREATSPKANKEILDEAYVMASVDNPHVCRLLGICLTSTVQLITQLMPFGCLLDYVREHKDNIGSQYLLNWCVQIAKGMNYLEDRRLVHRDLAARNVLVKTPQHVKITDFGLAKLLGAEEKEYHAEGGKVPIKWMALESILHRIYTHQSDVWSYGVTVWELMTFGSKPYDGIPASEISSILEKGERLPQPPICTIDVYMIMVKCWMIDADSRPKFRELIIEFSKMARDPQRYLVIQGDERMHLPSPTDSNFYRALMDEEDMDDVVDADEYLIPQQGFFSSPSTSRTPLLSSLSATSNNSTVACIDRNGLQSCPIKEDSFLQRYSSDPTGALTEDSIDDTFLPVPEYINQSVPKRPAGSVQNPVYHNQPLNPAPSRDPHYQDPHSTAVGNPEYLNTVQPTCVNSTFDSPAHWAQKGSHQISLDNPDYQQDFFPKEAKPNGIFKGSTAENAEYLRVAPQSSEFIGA
# Chain of Tyrosine-protein kinase BTK (Homo sapiens) (Q06187 whole entry): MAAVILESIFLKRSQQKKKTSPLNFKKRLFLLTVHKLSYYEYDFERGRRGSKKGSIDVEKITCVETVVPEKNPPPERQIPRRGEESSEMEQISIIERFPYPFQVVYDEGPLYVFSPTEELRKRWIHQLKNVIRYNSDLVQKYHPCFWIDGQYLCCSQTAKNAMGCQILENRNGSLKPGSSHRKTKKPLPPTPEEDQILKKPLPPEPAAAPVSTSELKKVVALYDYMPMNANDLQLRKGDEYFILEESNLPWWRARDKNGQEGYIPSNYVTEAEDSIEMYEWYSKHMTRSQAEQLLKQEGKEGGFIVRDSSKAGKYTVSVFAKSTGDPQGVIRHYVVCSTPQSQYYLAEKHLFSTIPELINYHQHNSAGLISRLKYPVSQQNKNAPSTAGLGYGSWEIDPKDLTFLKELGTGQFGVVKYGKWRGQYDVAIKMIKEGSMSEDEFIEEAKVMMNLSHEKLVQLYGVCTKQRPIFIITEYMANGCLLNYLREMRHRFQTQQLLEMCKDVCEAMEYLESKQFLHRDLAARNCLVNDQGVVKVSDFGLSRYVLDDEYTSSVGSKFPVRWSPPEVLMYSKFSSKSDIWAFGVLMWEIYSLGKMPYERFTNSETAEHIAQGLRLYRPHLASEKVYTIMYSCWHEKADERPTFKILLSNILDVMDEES
Compound,half-life [3],half-life [4],half-life [6],other results
O=C(CCc1ccccc1)N1C(=O)c2ccccc2S1(=O)=O,> 167 h,–,5.78 h,–
COc1cccc(CNC(=O)N2C(=O)c3ccccc3S2(=O)=O)c1,> 167 h,0.523 h,> 167 h,IC50 [1]: 1.9 µM; Ratio IC50 (Homo sapiens [2]): > 25; Ratio IC50 (Homo sapiens [5]): > 25; Ratio IC50 (Homo sapiens [7]): > 25; Ratio IC50 (Homo sapiens [8]): > 25
O=C(NCc1ccccc1C(F)(F)F)N1C(=O)c2ccccc2S1(=O)=O,> 167 h,0.187 h,> 167 h,–
CC(NC(=O)N1C(=O)c2ccccc2S1(=O)=O)c1ccccc1 (stereo not given),> 167 h,0.663 h,> 167 h,IC50 [1]: 8.7 µM; Ratio IC50 (Homo sapiens [2]): > 25; Ratio IC50 (Homo sapiens [5]): 1.3; Ratio IC50 (Homo sapiens [7]): > 25; Ratio IC50 (Homo sapiens [8]): > 25
O=C(NCc1ccc(C(F)(F)F)cc1)N1C(=O)c2ccccc2S1(=O)=O,> 167 h,0.212 h,> 167 h,–
O=C(NCCc1ccccc1)N1C(=O)c2ccccc2S1(=O)=O,> 167 h,0.56 h,> 167 h,–
O=C1NS(=O)(=O)c2ccccc21 [SACCHARIN],–,–,–,Cmax at 12 h (in vivo [9]): 29900 ng/mL; AUC(0-t) at 12 h [10]: 14000 ng·h/mL; Tmax at 12 h (in vivo [11]): 0.25 h; half-life at 12 h (in vivo [12]): 1.11 h
C#Cc1ccc(CNC(=O)N2C(=O)c3ccccc3S2(=O)=O)cc1,–,–,–,Activity [13]: Active; Activity [14]: Dde
COc1ccccc1CNC(=O)N1C(=O)c2ccccc2S1(=O)=O,> 167 h,1.12 h,> 167 h,IC50 [1]: 1.7 µM; Ratio IC50 (Homo sapiens [2]): > 25; inhibition [15]: < 50%; Ratio IC50 (Homo sapiens [5]): > 25; inhibition [16]: < 50%; inhibition [17]: < 50%; Ratio IC50 (Homo sapiens [7]): > 25; Ratio IC50 (Homo sapiens [8]): > 25
O=C(NCc1cccs1)N1C(=O)c2ccccc2S1(=O)=O,> 167 h,0.365 h,> 167 h,–
O=C(Oc1ccccc1)N1C(=O)c2ccccc2S1(=O)=O,> 167 h,–,3.04 h,–
O=C(Cc1ccccc1)N1C(=O)c2ccccc2S1(=O)=O,> 167 h,–,3.4 h,–
O=C(NCc1ccccc1Br)N1C(=O)c2ccccc2S1(=O)=O,> 167 h,0.253 h,> 167 h,–
COc1ccc(CNC(=O)N2C(=O)c3ccccc3S2(=O)=O)cc1,–,0.187 h,–,–
O=C(NCc1ccc(Br)cc1)N1C(=O)c2ccccc2S1(=O)=O,–,0.187 h,–,–
O=C(OCc1ccccc1)N1C(=O)c2ccccc2S1(=O)=O,> 167 h,< 0.0167 h,> 167 h,–

# The next lines start with results.
half-life [3],half-life [4],half-life [6],Compound,other results
> 167 h,0.792 h,> 167 h,Cc1ccccc1CNC(=O)N1C(=O)c2ccccc2S1(=O)=O,IC50 [1]: 3.6 µM; Ratio IC50 (Homo sapiens [2]): > 25; Ratio IC50 (Homo sapiens [5]): 3.6; Ratio IC50 (Homo sapiens [7]): > 25; Ratio IC50 (Homo sapiens [8]): > 25
> 167 h,0.395 h,> 167 h,O=C(NCc1cccc2ccccc12)N1C(=O)c2ccccc2S1(=O)=O,–
> 167 h,> 167 h,> 167 h,O=C(c1ccccc1)N1Cc2ccccc2S1(=O)=O,–
> 167 h,–,> 0.875 h,O=C(c1ccccc1)N1C(=O)c2ccccc2S1(=O)=O,–
> 167 h,0.598 h,> 167 h,O=C(NCc1ccccc1F)N1C(=O)c2ccccc2S1(=O)=O,IC50 [1]: 4.2 µM; Ratio IC50 (Homo sapiens [2]): > 25; Ratio IC50 (Homo sapiens [5]): 16.3; Ratio IC50 (Homo sapiens [7]): > 25; Ratio IC50 (Homo sapiens [8]): > 25
> 167 h,0.492 h,> 167 h,O=C(NCc1cccc(Br)c1)N1C(=O)c2ccccc2S1(=O)=O,–
> 167 h,0.963 h,> 167 h,O=C(NCC1CCCCC1)N1C(=O)c2ccccc2S1(=O)=O,IC50 [1]: 16.4 µM
> 167 h,0.775 h,> 167 h,CCCNC(=O)N1C(=O)c2ccccc2S1(=O)=O,IC50 [1]: > 500 µM
> 167 h,> 167 h,> 167 h,O=C(c1ccccc1)N1Cc2ccccc2C1=O,–
> 167 h,0.42 h,> 167 h,O=C(NCc1ccccc1Cl)N1C(=O)c2ccccc2S1(=O)=O,–
